Laboratory results from ChEMBL document CHEMBL2331364, “A synthetic dolastatin 10 analogue suppresses microtubule dynamics, inhibits cell proliferation, and induces apoptotic cell death” (J Med Chem, 2013).
The source made the active and inactive calls. The calls are words filed in the database; no cut-off is given here.

Key:
Homo sapiens [1] = species: Homo sapiens; assay: Inhibition of microtubule (unknown origin) assembly at 5 uM incubated for 15 mins prior to GTP addition measured for 30 mins by 90 degree light scattering-based fluorescence spectrophotometric method
Outline: (§1)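 MAP-rich tubulin (1 mg/mL) was preincubated with 1, 3, 5 or 10 μM in PEM buffer (25 mM Pipes pH 6.8, 3 mM MgCl2, 1 mM EGTA) for 15 min on ice. GTP (1 mM) was then added and assembly monitored by 90° light scattering at 400 nm for 30 min at 37 °C.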

HeLa [2] = assay: Induction of apoptosis in human HeLa cells assessed as mid apoptotic cells at 7 to 15 nM after 24 hrs by annexin V/propidium iodide staining-based FACS flow cytometry; assay type: functional, cell-based
Outline: (§2)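 HeLa cells were grown with vehicle (0.1% DMSO) or 7, 15 and 30 nM for 24 h and stained with an annexin V/propidium iodide kit. Stage was scored as annexin V-positive with weak PI (early/mid) or positive for both (late).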

HeLa [3] = assay: Induction of apoptosis in human HeLa cells assessed as early apoptotic cells at 7 to 15 nM after 24 hrs by annexin V/propidium iodide staining-based FACS flow cytometry; assay type: functional, cell-based; outline: as §2
HeLa [4] = assay: Inhibition of microtubule-kinetochore tension in human HeLa cells assessed as BubR1 accumulation at kinetochoric region at 15 to 45 nM after 24 hrs by Hoechst 33258 dye-based Hec1 staining assay; assay type: cell-based
HeLa [5] = assay: Inhibition of microtubule-kinetochore attachment in human HeLa cells assessed as BubR1 accumulation at kinetochoric region at 15 to 45 nM after 24 hrs by Hoechst 33258 dye-based Hec1 staining assay; assay type: cell-based
MCF7 [6] = assay: Inhibition of microtubule (unknown origin) dynamics in GFP-tubulin transfected human MCF7 cells assessed as microtubule catastrophe events at 15 nM by confocal laser scanning microscopy (reference value: 4 +/- 1.2 events/min); assay type: cell-based
Outline: (§3)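 EGFP-tubulin-transfected MCF-7 cells grown in EMEM with 10% FBS at 37 °C in 5% CO2, exposed to 15 nM compound (DMSO vehicle) or vehicle. Individual microtubules were followed by time-lapse confocal laser scanning microscopy and life-history traces were recorded. Kinetic parameters were derived from these traces, 20 microtubules per condition. Significance was tested by one-way ANOVA.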

MCF7 [7] = assay: Inhibition of microtubule (unknown origin) dynamics in GFP-tubulin transfected human MCF7 cells assessed as microtubule growth time at 15 nM by confocal laser scanning microscopy (reference value: 37 +/- 6 %); assay type: cell-based; set-up: scale not given: the % may be the effect or the level left; outline: as §3
MCF7 [8] = assay: Inhibition of microtubule (unknown origin) dynamics in GFP-tubulin transfected human MCF7 cells assessed as microtubule shortening rate at 15 nM by confocal laser scanning microscopy (reference value: 16.4 +/- 5 um/min); assay type: cell-based; outline: as §3
MCF7 [9] = assay: Inhibition of microtubule (unknown origin) dynamics in GFP-tubulin transfected human MCF7 cells assessed as decrease in microtubule growth rate at 15 nM by confocal laser scanning microscopy relative to control; assay type: cell-based
Outline: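 EGFP-tubulin transfected MCF-7 cells were treated with vehicle or 15 nM, and individual microtubules were tracked by confocal laser scanning microscopy, 20 microtubules per condition. Life-history parameters were derived as previously described. Significance was tested by one-way ANOVA.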

HeLa [10] = assay: Induction of interphase microtubule depolymerization in human HeLa cells at 35 nM after 3 hrs by Hoechst 33258 dye-based fluorescence microscopy; assay type: cell-based
Outline: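 HeLa cells were given a brief 3 h exposure to 35 nM. Interphase microtubules were then immunostained and examined by fluorescence microscopy.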

HeLa [11] = assay: Induction of interphase microtubule depolymerization in human HeLa cells at 30 nM after 24 hrs by Hoechst 33258 dye-based fluorescence microscopy; assay type: cell-based
HeLa [12] = assay: Antimitotic activity in human HeLa cells assessed as increase in phosphohistone H3 (Ser10) positive cell population at 15 nM after 24 hrs by fluorescence microscopic analysis (reference value: 3 +/- 0.3 %); assay type: functional
HeLa [13] = assay: Inhibition of mitosis in human HeLa cells assessed as mitotic index ratio at 30 nM after 24 hrs by Hoechst 33258 DNA staining assay (reference value: 3.2); assay type: functional
Outline: (§4)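 HeLa cells were treated with vehicle or 7, 15 or 30 nM compound for 24 or 48 h. DNA was stained with Hoechst 33258, and mitotic cells were counted by fluorescence microscopy to give the mitotic index, compared against vehicle-treated cells.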

HeLa [14] = assay: Inhibition of mitosis in human HeLa cells assessed as mitotic index ratio at 15 nM after 24 hrs by Hoechst 33258 DNA staining assay (reference value: 3.2); assay type: functional; outline: as §4
HeLa [15] = assay: Cell cycle arrest in human HeLa cells assessed as accumulation at G2/M phase at 45 nM after 24 hrs by propidium iodide staining-based flow cytometry (reference value: 4%); assay type: functional
MDA-MB-231 = assay: Cytotoxicity against human MDA-MB-231 cells after 24 to 48 hrs by trypan blue assay; assay type: functional, cell-based
Outline: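 Cells were seeded at 1 × 10^5 cells/mL, grown 24 h at 37 °C in 5% CO2, then given vehicle (0.1% DMSO) or 1–80 nM for a further 24 or 48 h. Attached plus floating cells were counted after trypan blue staining. Percent inhibition was plotted against concentration to give IC50. Average of three independent experiments.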

Tubulin (Homo sapiens) = Tubulin (Homo sapiens) (UniProt P68371+Q9H4B7+P0DPH7+P68366+Q13509+Q71U36+P04350+Q3ZCM7+P07437+P68363+Q9BQE3+Q6PEY2+Q13885+Q9BVA1+Q9BUF5); assay: (§5) Binding affinity to tubulin (unknown origin) after 15 mins by fluorescence spectrophotometry; assay type: protein-complex assay
Outline: (§6)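 Goat brain tubulin (2 μM) was incubated with ligand (5–100 μM) in 25 mM Pipes pH 6.8 for 15 min at 25 °C, read with excitation 295 nm and emission 336 nm in a 0.3 cm cell. No inner-filter correction was applied. ΔF was fitted to a quadratic binding equation to give Kd. Value is the average of five independent experiments.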

Tubulin = assay: as §5; assay type: protein-complex assay, Homo sapiens; outline: as §6
Homo sapiens [16] = species: Homo sapiens; assay: Inhibition of microtubule (unknown origin) GTPase activity using GTP as substrate assessed as reduction of inorganic phosphate release at 20 uM incubated for 10 mins prior to substrate addition measured after 10 mins by ammonium molybdate malachite green assay relative to control
Outline: (§7)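 GTP (1 mM) was added and the mixture polymerized at 37 °C for 10 min. Reactions were stopped with perchloric acid, and released phosphate was measured by ammonium molybdate–malachite green.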

Homo sapiens [17] = species: Homo sapiens; assay: Inhibition of microtubule (unknown origin) GTPase activity using GTP as substrate assessed as reduction of inorganic phosphate release at 10 uM incubated for 10 mins prior to substrate addition measured after 10 mins by ammonium molybdate malachite green assay relative to control; outline: as §7
Homo sapiens [18] = species: Homo sapiens; assay: Inhibition of microtubule (unknown origin) assembly at 1 to 10 uM incubated for 15 mins prior to GTP addition measured for 30 mins by 90 degree light scattering-based fluorescence spectrophotometric method; outline: as §1
Capra hircus = species: Capra hircus; assay: Inhibition of goat brain tubulin polymerization at 5 uM incubated for 20 mins prior to GTP addition measured for 30 mins by 90 degree light scattering-based fluorescence spectrophotometric method
Outline: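 Goat brain tubulin (10 μM) was preincubated with compound (5 μM; or 1, 5, 7, 10 μM) in 1 M monosodium glutamate, 3 mM MgCl2, 1 mM EGTA, 25 mM Pipes pH 6.8 on ice for 20 min. GTP (1 mM) was then added and assembly followed by 90° light scattering at 400 nm for 30 min at 37 °C. Experiment run twice.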

Which inhibition (Homo sapiens [1]) does the source give for `CC[C@H](C)[C@@H]([C@@H](CC(=O)NC[C@H]1O[C@H](C(=O)NCCc2ccccc2)[C@@H](OC)[C@@H]1OC)OC)N(C)C(=O)[C@@H](NC(=O)[C@@H](NC)C(C)C)C(C)C` here?
Its inhibition is 48%.

What about the Activity (HeLa [2]) of the same compound?
The Activity was “Active”.

And the Activity (HeLa [3])?
Its Activity is “Active”.

What about the Activity (HeLa [4]) of the same compound?
Its Activity is “Active”.

And the Activity (HeLa [5])?
Its Activity is “Active”.

What about the Activity (MCF7 [6]) of the same compound?
Its Activity is 3 min⁻¹.

What about the Activity (MCF7 [7]) of the same compound?
Its Activity is 21%.

What about the Activity (MCF7 [8]) of the same compound?
Its Activity is 12 um/min.

What about the inhibition (MCF7 [9]) of the same compound?
The inhibition was 27%.

What about the Activity (HeLa [10]) of the same compound?
Its Activity is “Active”.

What about the Activity (HeLa [11]) of the same compound?
The Activity was “Active”.

What about the Activity (HeLa [12]) of the same compound?
The Activity was 11%.

What about the Ratio (HeLa [13]) of the same compound?
Its Ratio is 12.

What about the Ratio (HeLa [14]) of the same compound?
The Ratio was 9.

What about the Activity (HeLa [15]) of the same compound?
The Activity was 17%.

And the IC50 (MDA-MB-231)?
The IC50 was 0.013 µM.

And the Activity (Tubulin (Homo sapiens))?
Its Activity is “Dose-dependent effect”.

What about the Kd (Tubulin) of the same compound?
Its Kd is 29.4 µM.

And the inhibition (Homo sapiens [16])?
Its inhibition is 54%.

What about the inhibition (Homo sapiens [17]) of the same compound?
Its inhibition is 50%.

And the inhibition (Homo sapiens [18])?
The inhibition was “Active”.

What about the inhibition (Capra hircus) of the same compound?
The inhibition was 37%.
